Reference: ChEMBL document CHEMBL1157065, “Synthesis and evaluation of some new substituted benzothiazepine and benzoxazepine derivatives as anticonvulsant agents” (Eur J Med Chem, 2010)

Experiments:
Rattus norvegicus = test: Anticonvulsant activity in Charles foster rat assessed as protection against maximal electroshock-induced seizures at 30 mg/kg, ip administered 1 hr before electroshock challenge; format: functional; details: route intraperitoneal
Procedure, shortened: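 Charles Foster rats of either sex, 90–150 g, in groups of ten, dosed i.p. with test drug or phenytoin sodium 30 mg/kg. 1 h after dosing, shock of 150 mA delivered by convulsiometer through ear electrodes for 2 s. Presence or absence of extensor response recorded.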

[1] = Acute toxicity in ip dosed mouse; format: organism-based; details: in vivo, read-out: ALD50

Oc1ccc(C2=Nc3ccccc3OC(c3ccccc3O)C2)cc1 (configuration not stated)
Activity (Rattus norvegicus): 60% | LD50 [1]: > 1000 mg/kg

COc1ccc(N/C=C2\C(c3ccc(O)cc3)=Nc3ccccc3OC2c2ccc(Cl)cc2)cc1 (configuration not stated)
Activity (Rattus norvegicus): 50% | LD50 [1]: > 1000 mg/kg

COc1cccc(C2Oc3ccccc3N=C(c3ccc(O)cc3)/C2=C\Nc2ccc(Cl)cc2)c1 (configuration not stated)
Activity (Rattus norvegicus): 30% | LD50 [1]: > 1000 mg/kg

COc1ccc(N/C=C2\C(c3ccc(O)cc3)=Nc3ccccc3OC2c2ccccc2Cl)cc1 (configuration not stated)
Activity (Rattus norvegicus): 60% | LD50 [1]: > 1000 mg/kg

Oc1ccc(C2=Nc3ccccc3OC(c3ccccc3O)/C2=C/Nc2ccc(Cl)cc2)cc1 (configuration not stated)
Activity (Rattus norvegicus): 60% | LD50 [1]: > 1000 mg/kg

O=C1N=C([O-])NC1(c1ccccc1)c1ccccc1.[Na+] [PHENYTOIN SODIUM]
Activity (Rattus norvegicus): 80%

COc1ccc(N/C=C2\C(c3ccc(O)cc3)=Nc3ccccc3SC2c2ccccc2Cl)cc1 (configuration not stated)
Activity (Rattus norvegicus): 90% | LD50 [1]: > 1000 mg/kg

Oc1ccc(C2=Nc3ccccc3OC(c3ccccc3Cl)/C2=C/Nc2ccc(Cl)cc2)cc1 (configuration not stated)
Activity (Rattus norvegicus): 50% | LD50 [1]: > 1000 mg/kg

Oc1ccc(C2=Nc3ccccc3OC(c3ccc(O)cc3)C2)cc1 (configuration not stated)
Activity (Rattus norvegicus): 70% | LD50 [1]: > 1000 mg/kg

COc1ccc(N/C=C2\C(c3ccc(O)cc3)=Nc3ccccc3OC2c2cccc(OC)c2)cc1 (configuration not stated)
Activity (Rattus norvegicus): 70% | LD50 [1]: > 1000 mg/kg

COc1cccc(C2CC(c3ccc(O)cc3)=Nc3ccccc3S2)c1 (configuration not stated)
Activity (Rattus norvegicus): 30% | LD50 [1]: > 1000 mg/kg

COc1ccc(N/C=C2\C(c3ccc(O)cc3)=Nc3ccccc3SC2c2cccc(OC)c2)cc1 (configuration not stated)
Activity (Rattus norvegicus): 50% | LD50 [1]: > 1000 mg/kg

Oc1ccc(C2=Nc3ccccc3SC(c3ccc(Cl)cc3)/C2=C/Nc2ccc(Cl)cc2)cc1 (configuration not stated)
Activity (Rattus norvegicus): 70% | LD50 [1]: > 1000 mg/kg

COc1cccc(C2Sc3ccccc3N=C(c3ccc(O)cc3)/C2=C\Nc2ccc(Cl)cc2)c1 (configuration not stated)
Activity (Rattus norvegicus): 40% | LD50 [1]: > 1000 mg/kg

Oc1ccc(C2=Nc3ccccc3SC(c3ccc(O)cc3)/C2=C/Nc2ccc(Cl)cc2)cc1 (configuration not stated)
Activity (Rattus norvegicus): 60% | LD50 [1]: > 1000 mg/kg

Oc1ccc(C2=Nc3ccccc3SC(c3ccccc3O)C2)cc1 (configuration not stated)
Activity (Rattus norvegicus): 70% | LD50 [1]: > 1000 mg/kg

COc1ccc(N/C=C2\C(c3ccc(O)cc3)=Nc3ccccc3SC2c2ccc(Cl)cc2)cc1 (configuration not stated)
Activity (Rattus norvegicus): 70% | LD50 [1]: > 2000 mg/kg

CC(O)CO (configuration not stated) [PROPYLENE GLYCOL]
Activity (Rattus norvegicus): 0%

Oc1ccc(C2=Nc3ccccc3SC(c3ccccc3O)/C2=C/Nc2ccc(Cl)cc2)cc1 (configuration not stated)
Activity (Rattus norvegicus): 60% | LD50 [1]: > 1000 mg/kg

Oc1ccc(C2=Nc3ccccc3SC(c3ccccc3Cl)C2)cc1 (configuration not stated)
Activity (Rattus norvegicus): 80% | LD50 [1]: > 1000 mg/kg

Oc1ccc(C2=Nc3ccccc3OC(c3ccc(O)cc3)/C2=C/Nc2ccc(Cl)cc2)cc1 (configuration not stated)
Activity (Rattus norvegicus): 70% | LD50 [1]: > 1000 mg/kg

Oc1ccc(C2=Nc3ccccc3OC(c3ccccc3Cl)C2)cc1 (configuration not stated)
Activity (Rattus norvegicus): 70% | LD50 [1]: > 1000 mg/kg

COc1ccc(N/C=C2\C(c3ccc(O)cc3)=Nc3ccccc3OC2c2ccccc2O)cc1 (configuration not stated)
Activity (Rattus norvegicus): 60% | LD50 [1]: > 1000 mg/kg

COc1ccc(N/C=C2\C(c3ccc(O)cc3)=Nc3ccccc3SC2c2ccc(O)cc2)cc1 (configuration not stated)
Activity (Rattus norvegicus): 60% | LD50 [1]: > 1000 mg/kg

Oc1ccc(C2=Nc3ccccc3SC(c3ccc(O)cc3)C2)cc1 (configuration not stated)
Activity (Rattus norvegicus): 60% | LD50 [1]: > 1000 mg/kg

COc1cccc(C2CC(c3ccc(O)cc3)=Nc3ccccc3O2)c1 (configuration not stated)
Activity (Rattus norvegicus): 20% | LD50 [1]: > 1000 mg/kg

COc1ccc(N/C=C2\C(c3ccc(O)cc3)=Nc3ccccc3SC2c2ccccc2O)cc1 (configuration not stated)
Activity (Rattus norvegicus): 70% | LD50 [1]: > 1000 mg/kg

COc1ccc(N/C=C2\C(c3ccc(O)cc3)=Nc3ccccc3OC2c2ccc(O)cc2)cc1 (configuration not stated)
Activity (Rattus norvegicus): 50% | LD50 [1]: > 1000 mg/kg

Oc1ccc(C2=Nc3ccccc3SC(c3ccc(Cl)cc3)C2)cc1 (configuration not stated)
Activity (Rattus norvegicus): 70% | LD50 [1]: > 1000 mg/kg

Oc1ccc(C2=Nc3ccccc3OC(c3ccc(Cl)cc3)/C2=C/Nc2ccc(Cl)cc2)cc1 (configuration not stated)
Activity (Rattus norvegicus): 60% | LD50 [1]: > 1000 mg/kg

Oc1ccc(C2=Nc3ccccc3OC(c3ccc(Cl)cc3)C2)cc1 (configuration not stated)
Activity (Rattus norvegicus): 60% | LD50 [1]: > 1000 mg/kg

Oc1ccc(C2=Nc3ccccc3SC(c3ccccc3Cl)/C2=C/Nc2ccc(Cl)cc2)cc1 (configuration not stated)
Activity (Rattus norvegicus): 70% | LD50 [1]: > 1000 mg/kg
